The text below walks through data of ChEMBL document CHEMBL3045066, “Synthesis, structure-activity relationships (SAR) and in silico studies of coumarin derivatives with antifungal activity” (2013).

Molecules are shown by their SMILES. Values after ≈ are worked out from the molar mass of the structure shown.

Format in all cases: functional
For test [1], the system named is Aspergillus flavus. Nature of the test: Antifungal activity against Aspergillus flavus LM 210 after 72 hr by broth microdilution method. The settings on record: LM 210, 72 h. The essentials: (§1)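 Molds were grown 7 days on SDA at 25–28 °C, and conidia were harvested in sterile 0.85% NaCl. Conidia were counted by hemocytometer and adjusted to about 5 × 10^6 conidia/mL. Microdilution used Sabouraud broth in 96-well plates with compound at 2048 to 8 μg/mL and about 2.5 × 10^5 conidia/mL per well. Plates were incubated at 25–28 °C for 72 h, with readings confirmed at 7 days. Amphotericin B was the reference.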

Test [2] deals with Aspergillus flavus. Nature of the test: Antifungal activity against Aspergillus flavus LM 247 after 72 hr by broth microdilution method. To be noted: LM 247, 72 h. The essentials:
as §1

Test [3] has as its system Aspergillus fumigatus. Nature of the test: Antifungal activity against Aspergillus fumigatus ATCC 46913 after 72 hr by broth microdilution method. The settings on record: ATCC 46913, 72 h. The essentials: as §1
(Dilution methods test growth across graded concentrations, often in twofold steps.)

In test [4] the test system is Aspergillus flavus. Nature of the test: Antifungal activity against Aspergillus flavus LM 26 after 72 hr by broth microdilution method. To be noted: LM 26, 72 h. The essentials: as §1
Test [5] relates to Aspergillus fumigatus. Kind of test: Antifungal activity against Aspergillus fumigatus ATCC 16913 after 72 hr by broth microdilution method. To be noted: for MIC: Aspergillus fumigatus, ATCC 16913, 72 h. The essentials:
as §1

Test [6] concerns Aspergillus fumigatus. Nature of the test: Antifungal activity against Aspergillus fumigatus IPP 210 after 72 hr by broth microdilution method. The settings on record: IPP 210, 72 h. The gist of the method: as §1
The test system of test [7] is Aspergillus flavus. Nature of the test: Antifungal activity against Aspergillus flavus ATCC 16013 after 72 hr by broth microdilution method. To be noted: ATCC 16013, 72 h. The gist of the method: as §1
Test [8] relates to Aspergillus fumigatus. Nature of the test: Antifungal activity against Aspergillus fumigatus ATCC 40640 after 72 hr by broth microdilution method. The settings on record: ATCC 40640, 72 h. The essentials: as §1

As a reminder, the MIC is the lowest concentration that inhibits growth of the organism. Low values mean inhibition by little substance, high ones a need for much substance.

Take `CC(=O)Oc1cc(=O)oc2ccccc12`: the minimal inhibitory concentration (MIC) in the test on Aspergillus flavus [1], in the test with Aspergillus flavus [2], against Aspergillus fumigatus [3], with Aspergillus flavus [4], against Aspergillus fumigatus [5] and with Aspergillus fumigatus [6] was 16 µg/mL (≈ 78.4 µM) throughout. Moreover, the minimum inhibitory concentration (MIC) against Aspergillus flavus [7] and in the test on Aspergillus fumigatus [8] was 16 µg/mL (≈ 78.4 µM) in each case. Further, the “log(1/MIC)” value in the test on Aspergillus fumigatus [5] was 4.1.

For the compound `CCOC(=O)COc1ccc2ccc(=O)oc2c1`, the minimal inhibitory concentration (MIC) against Aspergillus flavus [1], in the test with Aspergillus flavus [2], against Aspergillus fumigatus [3], with Aspergillus flavus [4], with Aspergillus fumigatus [5] and in the test with Aspergillus fumigatus [6] was 512 µg/mL (≈ 2060 µM) throughout. For the same compound, the minimum inhibitory concentration (MIC) in the test on Aspergillus flavus [7] and with Aspergillus fumigatus [8] was 512 µg/mL (≈ 2060 µM) each time. Also, the “log(1/MIC)” value with Aspergillus fumigatus [5] came out at 2.68.
